Reference: ChEMBL document CHEMBL4706770, “SD-91 as A Potent and Selective STAT3 Degrader Capable of Achieving Complete and Long-Lasting Tumor Regression” (ACS Med Chem Lett, 2021)
pKd: −log10 of the molar value. Calls of active or inactive are those of the source. The calls are words filed in the database; no cut-off is given here.

Legend:
[1] = target: T1, Signal transducer and activator of transcription 3 (Homo sapiens, UniProt P40763); assay: Induction of STAT3 degradation in human SU-DHL-1 cells incubated for 4 hrs by western blot analysis; assay type: cell-based
Summary of the method: (§1)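 Cells treated 4 h with compounds across 25 nM to 100 μM; STAT proteins detected by Western blot with GAPDH as loading control; STAT3 DC50 estimated by densitometry of STAT3 relative to GAPDH. Applies to MOLM-16 for all STATs, and to SU-DHL-1 and SUP-M2 for STAT3.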

[2] = target: T1, Signal transducer and activator of transcription 3; assay: Induction of STAT3 degradation in human MOLM-16 cells for 4 hrs by western blot analysis; assay type: cell-based; conditions: molm16; summary of the method: as §1
[3] = target: T2, Signal transducer and activator of transcription 5B (Homo sapiens, UniProt P51692); assay: Binding affinity to human recombinant STAT5B assessed as dissociation constant incubated for 15 mins by biolayer interferometry
T2 sequence (P51692 whole entry): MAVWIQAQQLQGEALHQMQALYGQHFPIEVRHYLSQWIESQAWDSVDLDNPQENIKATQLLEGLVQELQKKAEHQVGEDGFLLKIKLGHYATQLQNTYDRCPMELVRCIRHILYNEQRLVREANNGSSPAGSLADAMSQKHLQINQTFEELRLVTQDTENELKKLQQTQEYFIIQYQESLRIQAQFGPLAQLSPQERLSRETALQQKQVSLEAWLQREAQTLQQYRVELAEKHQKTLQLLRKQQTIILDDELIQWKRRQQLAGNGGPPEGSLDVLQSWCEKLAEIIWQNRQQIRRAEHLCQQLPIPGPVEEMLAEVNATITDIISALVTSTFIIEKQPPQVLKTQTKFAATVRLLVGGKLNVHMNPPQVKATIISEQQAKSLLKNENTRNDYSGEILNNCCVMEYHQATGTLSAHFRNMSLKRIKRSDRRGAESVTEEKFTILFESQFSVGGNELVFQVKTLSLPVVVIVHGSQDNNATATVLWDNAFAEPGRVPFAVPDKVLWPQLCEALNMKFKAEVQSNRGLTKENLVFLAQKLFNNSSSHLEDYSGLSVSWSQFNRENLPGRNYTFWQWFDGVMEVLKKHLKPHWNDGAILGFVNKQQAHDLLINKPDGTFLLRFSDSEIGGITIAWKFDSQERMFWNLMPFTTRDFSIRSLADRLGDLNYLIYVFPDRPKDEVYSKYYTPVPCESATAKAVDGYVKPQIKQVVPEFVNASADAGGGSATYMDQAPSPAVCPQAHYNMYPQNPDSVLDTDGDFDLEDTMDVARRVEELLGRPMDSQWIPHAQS
Summary of the method: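 Biolayer interferometry with recombinant human STAT1, STAT2, STAT3, STAT4, STAT5A, STAT5B or STAT6 proteins containing their SH2 domain. Compound run in 2× serial dilutions from 200 nM. Kd taken from steady-state fitting of equilibrium responses against concentration using a 1:1 binding model.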

[4] = target: T1, Signal transducer and activator of transcription 3; assay: Induction of STAT3 degradation in human MOLM-16 cells assessed as decrease in STAT3 level at 10 uM incubated for 4 hrs by proteomic analysis; assay type: cell-based; conditions: MOLM16
Summary of the method: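 MOLM-16 cells treated with 1 or 10 μM for 4 h. Protein levels measured by quantitative proteomics across more than 7000 proteins.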

Mus musculus = assay: In vivo induction of STAT3 degradation in SCID mouse xenografted with human MOLM16 cells assessed as reduction in STAT3 in tumor tissue at 50 mg/kg, iv measured after 24 hrs by immunoblotting analysis; assay type: functional, organism-based
Summary of the method: (§2)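 SCID mice bearing MOLM-16 tumors given a single iv dose of 50 mg/kg or dosing vehicle. Tumor lysates immunoblotted for STAT3, STAT1 and STAT6 at time points from 1 h to at least 24 h.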

[5] = Stability of the compound in PEG400/phosphate buffer saline measured upto 100 hrs by LC/MS/MS analysis; assay type: physicochemical
Summary of the method: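 Compound incubated at room temperature in dosing vehicle (10% PEG400/90% phosphate buffered saline); percentages of parent and conversion products determined at time points up to 96 h.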

[6] = target: T3, Protein cereblon/Signal transducer and activator of transcription 1-alpha/beta (Homo sapiens) (UniProt P42224+Q96SW2); assay: Protac activity at CRBN/STAT1 in human SU-DHL-1 cells […] at 0.25 to 100 uM incubated for 4 hrs by Western blot analysis; assay type: cell-based; conditions: dose lower 0.25 µM
[7] = target: T3, Protein cereblon/Signal transducer and activator of transcription 1-alpha/beta (Homo sapiens); assay: Protac activity at CRBN/STAT1 in human SUP-M2 cells […] at 0.25 to 100 uM incubated for 4 hrs by Western blot analysis; assay type: cell-based; conditions: SUPM2, dose lower 0.25 µM
[8] = target: Protein cereblon/Signal transducer and activator of transcription 2 (Homo sapiens) (UniProt Q96SW2+P52630); assay: Protac activity at CRBN/STAT2 in human SUP-M2 cells […] at 0.25 to 100 uM incubated for 4 hrs by Western blot analysis; assay type: cell-based; conditions: SUPM2, dose lower 0.25 µM
[9] = target: Protein cereblon/Signal transducer and activator of transcription 4 (Homo sapiens) (UniProt Q96SW2+Q14765); assay: Protac activity at CRBN/STAT4 in human SUP-M2 cells assessed as STAT4 degradation at 0.25 to 100 uM incubated for 4 hrs by Western blot analysis; assay type: cell-based; conditions: SUPM2, dose 0.25-100 µM
[10] = target: T3, Protein cereblon/Signal transducer and activator of transcription 1-alpha/beta (Homo sapiens); assay: In vivo protac activity at CRBN/STAT1 degradation in SCID mouse xenografted with human MOLM16 cells assessed as reduction in STAT1 in tumor tissue at 50 mg/kg, iv measured after 24 hrs by immunoblotting analysis; assay type: functional, organism-based; summary of the method: as §2
[11] = (§3) Stability of compound in buffer pH 8 assessed as conversion to (2-(((5S,8S,10aR)-8-(((S)-5-amino-1-(benzhydrylamino)-1,5-dioxopentan-2-yl)carbamoyl)-3-(8-(2-(2,6-dioxopiperidin-3-yl)-1-oxoisoindolin-4-yl)oct-7-ynoyl)-6-oxodecahydropyrrolo[1,2-a][1,5]diazocin-5-yl)carbamoyl)-1H-indole-5-carbonyl)phosphonic acid by measuring half life at 37 degC by LC/MS/MS analysis; assay type: physicochemical
Summary of the method: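 SD-36 incubated in pH 8 buffer at 37 °C; percentages of parent and hydrolysis products followed over time; half-life of conversion derived from the time course.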

[12] = as §3, with “Drug metabolism buffer” for “Stability of compound in buffer”, “pH 4” for “pH 8”, “by measured after 96 hrs” for “by measuring half life”

T1 sequence (P40763 whole entry): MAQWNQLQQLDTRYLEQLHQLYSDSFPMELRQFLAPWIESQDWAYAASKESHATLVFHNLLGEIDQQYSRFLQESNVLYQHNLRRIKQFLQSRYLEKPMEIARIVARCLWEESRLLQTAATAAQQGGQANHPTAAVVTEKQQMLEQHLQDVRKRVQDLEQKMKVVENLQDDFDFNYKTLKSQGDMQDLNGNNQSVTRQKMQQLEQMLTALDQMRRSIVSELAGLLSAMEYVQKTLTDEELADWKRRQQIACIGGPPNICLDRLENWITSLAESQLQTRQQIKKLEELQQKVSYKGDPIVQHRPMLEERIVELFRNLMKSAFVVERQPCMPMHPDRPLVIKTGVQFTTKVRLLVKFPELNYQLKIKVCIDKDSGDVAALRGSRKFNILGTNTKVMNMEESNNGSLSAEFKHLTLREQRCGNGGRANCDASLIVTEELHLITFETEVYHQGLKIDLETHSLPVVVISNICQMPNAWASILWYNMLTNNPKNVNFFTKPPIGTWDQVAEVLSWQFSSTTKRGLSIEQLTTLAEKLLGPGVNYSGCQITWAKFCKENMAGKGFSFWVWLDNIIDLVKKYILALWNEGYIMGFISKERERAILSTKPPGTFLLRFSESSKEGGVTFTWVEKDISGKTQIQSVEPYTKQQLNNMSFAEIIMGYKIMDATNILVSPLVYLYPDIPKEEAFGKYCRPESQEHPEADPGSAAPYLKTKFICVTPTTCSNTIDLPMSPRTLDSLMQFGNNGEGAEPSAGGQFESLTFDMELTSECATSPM
Protein cereblon/Signal transducer and activator of transcription 4 (Homo sapiens), sequence (Q14765 whole entry, looked up): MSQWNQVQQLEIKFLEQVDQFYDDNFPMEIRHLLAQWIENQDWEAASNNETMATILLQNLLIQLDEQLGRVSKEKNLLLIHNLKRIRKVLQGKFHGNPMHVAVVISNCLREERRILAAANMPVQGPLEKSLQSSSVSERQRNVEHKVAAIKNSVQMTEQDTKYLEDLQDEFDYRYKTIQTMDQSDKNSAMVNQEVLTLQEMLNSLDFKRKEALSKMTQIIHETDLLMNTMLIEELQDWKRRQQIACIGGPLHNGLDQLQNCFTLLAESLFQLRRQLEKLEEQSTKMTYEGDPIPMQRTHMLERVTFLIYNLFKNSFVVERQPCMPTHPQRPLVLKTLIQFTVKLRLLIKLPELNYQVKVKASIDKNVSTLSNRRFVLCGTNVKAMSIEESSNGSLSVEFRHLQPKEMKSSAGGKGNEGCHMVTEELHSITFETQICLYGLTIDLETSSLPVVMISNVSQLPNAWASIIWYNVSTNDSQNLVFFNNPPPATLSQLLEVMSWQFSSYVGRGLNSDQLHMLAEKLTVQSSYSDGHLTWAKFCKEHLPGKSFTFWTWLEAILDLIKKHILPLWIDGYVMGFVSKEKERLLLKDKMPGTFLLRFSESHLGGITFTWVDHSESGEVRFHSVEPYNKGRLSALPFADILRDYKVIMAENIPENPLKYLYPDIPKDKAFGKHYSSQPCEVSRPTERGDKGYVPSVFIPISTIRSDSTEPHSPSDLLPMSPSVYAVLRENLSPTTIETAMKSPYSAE
Protein cereblon/Signal transducer and activator of transcription 4 (Homo sapiens), sequence (Q96SW2 whole entry, looked up): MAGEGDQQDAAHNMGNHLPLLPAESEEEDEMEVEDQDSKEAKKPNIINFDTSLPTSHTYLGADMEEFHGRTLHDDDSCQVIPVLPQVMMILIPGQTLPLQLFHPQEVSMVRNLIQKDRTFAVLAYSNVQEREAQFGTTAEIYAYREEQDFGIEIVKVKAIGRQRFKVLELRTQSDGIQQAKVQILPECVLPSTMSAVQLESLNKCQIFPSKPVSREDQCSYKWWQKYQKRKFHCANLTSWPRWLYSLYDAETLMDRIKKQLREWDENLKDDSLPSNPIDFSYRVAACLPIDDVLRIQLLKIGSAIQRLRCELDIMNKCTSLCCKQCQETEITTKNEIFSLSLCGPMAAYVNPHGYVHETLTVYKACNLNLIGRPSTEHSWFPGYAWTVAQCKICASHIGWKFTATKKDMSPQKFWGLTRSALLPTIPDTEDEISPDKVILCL
Protein cereblon/Signal transducer and activator of transcription 2 (Homo sapiens), sequence (P52630 whole entry, looked up): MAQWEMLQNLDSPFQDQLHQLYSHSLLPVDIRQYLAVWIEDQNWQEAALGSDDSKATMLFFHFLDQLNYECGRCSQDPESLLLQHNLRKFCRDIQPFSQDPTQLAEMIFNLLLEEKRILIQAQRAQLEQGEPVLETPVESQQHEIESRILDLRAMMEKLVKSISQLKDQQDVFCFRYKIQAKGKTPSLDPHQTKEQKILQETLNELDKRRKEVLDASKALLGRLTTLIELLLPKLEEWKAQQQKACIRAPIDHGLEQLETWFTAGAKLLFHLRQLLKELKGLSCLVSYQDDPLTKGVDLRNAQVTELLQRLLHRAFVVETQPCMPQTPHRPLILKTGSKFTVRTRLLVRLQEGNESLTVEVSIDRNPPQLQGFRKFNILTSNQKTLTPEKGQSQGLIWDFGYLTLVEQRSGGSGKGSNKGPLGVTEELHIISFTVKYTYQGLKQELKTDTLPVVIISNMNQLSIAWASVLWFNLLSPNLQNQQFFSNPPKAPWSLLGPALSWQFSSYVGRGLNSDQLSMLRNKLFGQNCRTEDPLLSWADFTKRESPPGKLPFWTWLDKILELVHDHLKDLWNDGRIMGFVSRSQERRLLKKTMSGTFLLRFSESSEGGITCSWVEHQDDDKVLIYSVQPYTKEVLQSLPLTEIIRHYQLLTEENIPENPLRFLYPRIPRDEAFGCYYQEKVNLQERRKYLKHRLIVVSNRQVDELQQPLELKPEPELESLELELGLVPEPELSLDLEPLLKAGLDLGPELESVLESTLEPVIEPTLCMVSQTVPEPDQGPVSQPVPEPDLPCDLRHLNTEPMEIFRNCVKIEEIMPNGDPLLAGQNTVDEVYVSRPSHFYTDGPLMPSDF
Protein cereblon/Signal transducer and activator of transcription 2 (Homo sapiens), sequence (Q96SW2 whole entry, looked up): as the sequence (Q96SW2 whole entry, looked up) above

SMILES: NC(=O)CC[C@H](NC(=O)[C@@H]1CC[C@@H]2CCN(C(=O)CCCCCC#Cc3cccc4c3CN(C3CCC(=O)NC3=O)C4=O)C[C@H](NC(=O)c3cc4cc(C(=O)P(=O)(O)O)ccc4[nH]3)C(=O)N21)C(=O)NC(c1ccccc1)c1ccccc1 (stereo partly drawn)
- DC50 [1]: 0.017 µM
- DC50 [2]: 0.12 µM
- pKd [3]: < 8.00
- Activity [4]: Active
- Activity (Mus musculus): Active
- Stabilty [5]: Stable

SMILES: NC(=O)CC[C@H](NC(=O)[C@@H]1CC[C@@H]2CCN(C(=O)CCCCCC#Cc3cccc4c3CN(C3CCC(=O)NC3=O)C4=O)C[C@H](NC(=O)c3cc4cc(C(F)(F)P(=O)(O)O)ccc4[nH]3)C(=O)N21)C(=O)NC(c1ccccc1)c1ccccc1 (stereo partly drawn)
- Activity [6]: inactive
- Activity [7]: inactive
- Activity [8]: inactive
- Activity [9]: inactive
- Activity [10]: inactive
- t1/2 [11]: 4 h
- Drug metabolism [12]: 25%
